What was measured:
[1] = biological target: T1, Inosine-5'-monophosphate dehydrogenase 2 (Homo sapiens, UniProt P12268); test: Inhibition of human recombinant inosine monophosphate dehydrogenase type II.
Procedure, shortened: (§1)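 Reactions are run either at pH 7.4 (0.1 M K phosphate, 0.5 M KCl, 3 mM EDTA, 10 μg/mL BSA) or at pH 8.0 (0.1 M Tris-HCl, 0.1 M KCl, 3 mM EDTA, 100 μg/mL BSA). DMSO ≤10%, compounds tested up to 100 μM. IC50 from fit of fractional activity = V0/[(I/IC50)^n + 1].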

[2] = biological target: T1, Inosine-5'-monophosphate dehydrogenase 2; test: Inhibition of human recombinant type II Inosine Monophosphate Dehydrogenase. at pH 8.0
Procedure, shortened: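 Recombinant human type II IMPDH (12.5-25 pmol) in 0.1 M Tris-HCl pH 8.0, 0.1 M KCl, 3 mM EDTA, 100 μg/mL BSA. […] IC50 fitted with a Hill equation, fractional activity = V0/[(I/IC50)^n + 1].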

[3] = Compound was tested for inhibition of human Lymphocyte proliferation. The IC50 values were determined by interpolation using the cubic spline determination.; format: functional
Procedure, shortened: (§2)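 Human PBMC are isolated on Ficoll from heparinized blood and plated at 2 × 10^5 cells/well in RPMI-1640 with 5% FCS. Cells are stimulated with PHA (10 μg/mL final) and given compound at time 0, at 4-6 concentrations between 0.001 and 20 μM (tested to 10 μM). Cultures run in quadruplicate for 72 h at 37 °C, 7% CO2, with [3H]thymidine (0.5 μCi/well) for the last 6 h. IC50 by cubic-spline interpolation of the means.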

Homo sapiens [4] = species: Homo sapiens; test: Inhibition of human Lymphocyte proliferation. The IC50 values were determined by interpolation using the cubic spline determination at 10 uM; format: functional; procedure, shortened: as §2
[5] = biological target: T1, Inosine-5'-monophosphate dehydrogenase 2; test: Inhibition of human recombinant type II Inosine Monophosphate Dehydrogenase at 100 uM; procedure, shortened: as §1
Homo sapiens [6] = species: Homo sapiens; test: Inhibition of human Lymphocyte proliferation. The IC50 values were determined by interpolation using cubic spline determination.; format: functional; procedure, shortened: as §2
Homo sapiens [7] = species: Homo sapiens; test: Compound was tested for inhibition of human Lymphocyte proliferation. The IC50 values were determined by interpolation using the cubic spline determination at 10 uM; format: functional; procedure, shortened: as §2
Mus musculus [8] = test: Tested for the inhibition of murine PFC response at 100 mg/kg dose; format: functional
Mus musculus [9] = test: Tested for the inhibition of murine PFC response at 50 mg/kg dose; format: functional
Mus musculus [10] = species: Mus musculus; test: Effective dose was measured in mice as concentration required to inhibit 50% inhibition of Murine PFC response; format: functional
Procedure, shortened: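 Jerne plaque assay in female C3H or CD-1 mice immunized ip with SRBC on day 0, with oral daily dosing over the next 4 days. Splenic PFC per 10^6 WBC counted on day 4. ED50 read graphically from the dose-inhibition data.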

Mus musculus [11] = test: Tested for the inhibition of murine PFC response at 6.25 mg/kg dose; format: functional
Mus musculus [12] = test: Tested for the inhibition of murine PFC response at 25 mg/kg dose; format: functional
Mus musculus [13] = test: Tested for the inhibition of murine PFC response at 12.5 mg/kg dose; format: functional

| Compound | IC50 [1] | IC50 [5] | IC50 (Homo sapiens [6]) | also measured |
| --- | --- | --- | --- | --- |
| COc1c(C/C=C(\C)CCC(=O)O)cc(C#N)c(C)c1C | 1600 nM |  |  |  |
| COc1c(C)c(C)c(OC)c(C/C=C(\C)CCC(=O)O)c1O | 11900 nM |  |  |  |
| COc1c(C)c2c(c(O)c1C/C=C(\C)CCC(=O)O)C(=O)N(C)C2 |  |  |  | IC50 [2]: > 100000 nM; IC50 [3]: > 10000 nM |
| COc1c(C)c(C)c(O)c(Cl)c1C/C=C(\C)CCC(=O)O |  | 2880 nM |  | IC50 (Homo sapiens [4]): > 10000 nM |
| COc1c(C/C=C(\C)CCC(=O)O)cc(Cl)c(C)c1C | 537 nM |  | 6700 nM |  |
| C/C(=C\Cc1c(C)c(C)c(C)c([N+](=O)[O-])c1O)CCC(=O)O | 289 nM |  | 3200 nM |  |
| CO/N=C/c1c(C)c(C)c(OC)c(C/C=C(\C)CCC(=O)O)c1O |  | 52800 nM |  | IC50 (Homo sapiens [7]): > 10000 nM |
| COc1c(C)c(C)c(Cl)c(Cl)c1C/C=C(\C)CCC(=O)O |  | 557 nM |  | IC50 (Homo sapiens [4]): > 10000 nM |
| COc1c(C)c(C)c(C=O)c(O)c1C/C=C(\C)CCC(=O)O | 1120 nM |  | 10000 nM |  |
| COc1c(C/C=C(\C)CCC(=O)O)cc(S(C)=O)c(C)c1C (stereo not given) |  | > 100000 nM |  | IC50 (Homo sapiens [4]): > 10000 nM |
| COc1c(C)c(C)c(I)c(O)c1C/C=C(\C)CCC(=O)O | 592 nM |  | 4900 nM |  |
| COc1c(C)c(C)c([N+](=O)[O-])c(Cl)c1C/C=C(\C)CCC(=O)O |  | 1800 nM |  | IC50 (Homo sapiens [4]): > 10000 nM |
| COc1c(C)c(C)c(F)c(F)c1C/C=C(\C)CCC(=O)O |  | 1380 nM |  | IC50 (Homo sapiens [4]): > 10000 nM |
| COc1c(C)c(C)c([N+](=O)[O-])c(N)c1C/C=C(\C)CCC(=O)O | 465 nM |  | 2800 nM |  |
| C/C(=C\Cc1c(O)c2c(c(C)c1C#N)COC2=O)CCC(=O)O | 15500 nM |  | > 10000 nM |  |
| COc1c(C)c2c(c(O)c1C/C=C(\C)CCC(=O)O)C(=O)SC2 | 121 nM |  | 1700 nM |  |

| Compound | IC50 [1] | IC50 [5] | IC50 (Homo sapiens [6]) | also measured |
| --- | --- | --- | --- | --- |
| COc1cc2c(c(O)c1C/C=C(\C)CCC(=O)O)C(=O)OC2 |  |  |  | IC50 [2]: 515 nM |
| COc1cc(C/C=C(\C)CCC(=O)O)c(OC)c(C)c1C | 50000 nM |  |  |  |
| C/C(=C\Cc1c(O)c2c(c(C)c1-c1ccccc1)COC2=O)CCC(=O)O | 130 nM |  | 2800 nM |  |
| C/C(=C\Cc1c(C)c(C)c(C)c(Cl)c1O)CCC(=O)O | 69.3 nM |  | 360 nM |  |
| COc1c(C/C=C(\C)CCC(=O)O)cc(SC)c(C)c1C |  | 52300 nM |  | IC50 (Homo sapiens [4]): > 10000 nM |
| COc1c(C)c(C)c(Br)c(Cl)c1C/C=C(\C)CCC(=O)O |  | 1040 nM |  | IC50 (Homo sapiens [4]): > 10000 nM |
| COc1c(C)c(C)c(Cl)c(C)c1C/C=C(\C)CCC(=O)O |  | 1700 nM |  | IC50 (Homo sapiens [4]): > 10000 nM |
| CCOc1c(C)c2c(c(O)c1C/C=C(\C)CCC(=O)O)C(=O)OC2 |  |  | 430 nM | IC50 [2]: 89.8 nM |
| COc1c(C)c(C)c(Cl)c(F)c1C/C=C(\C)CCC(=O)O | 437 nM |  | 7500 nM | inhibition in vivo at 100 mg/kg (Mus musculus [8]): 0% |
| COc1c(C/C=C(\C)CCC(=O)O)cc(O)c(C)c1C |  | > 100000 nM |  |  |
| COc1c(C)c(C)cc(Cl)c1C/C=C(\C)CCC(=O)O |  | 18800 nM |  | IC50 (Homo sapiens [4]): > 10000 nM |
| COc1c(C)c2c(c(O)c1C/C=C(\C)CCC(=O)O)C(=O)OCC2 |  |  | 8600 nM | IC50 [2]: 644 nM |
| COc1c(C)c(C)cc(O)c1C/C=C(\C)CCC(=O)O | 51800 nM |  |  |  |
| C/C(=C\Cc1c(C)c(C)c2c(c1O)C(=O)OC2)CCC(=O)O |  |  | 250 nM | IC50 [2]: 18.6 nM; inhibition in vivo at 50 mg/kg (Mus musculus [9]): 45% |
| COc1c(C)c(C)c(Br)c(N)c1C/C=C(\C)CCC(=O)O | 462 nM |  | 4100 nM | inhibition in vivo at 100 mg/kg (Mus musculus [8]): 30% |
| COc1c(C)c2c(c(O)c1C/C=C(\C)CCC(=O)O)C(=O)OC2 [MYCOPHENOLIC ACID] |  |  | 58 nM | ED50 (Mus musculus [10]): 33 mg/kg; inhibition in vivo at 50 mg/kg (Mus musculus [9]): 81%; inhibition in vivo at 6.25 mg/kg (Mus musculus [11]): 16%; inhibition in vivo at 25 mg/kg (Mus musculus [12]): 36%; inhibition in vivo at 12.5 mg/kg (Mus musculus [13]): 20% |
